Measured values reported in ChEMBL document CHEMBL1641579, “Synthesis and biological evaluation of 7-substituted-1-(3-bromophenylamino)isoquinoline-4-carbonitriles as inhibitors of myosin light chain kinase and epidermal growth factor receptor” (Bioorg Med Chem, 2011).

Columns and labels:
[1] = biological target: T1, Mitogen-activated protein kinase kinase kinase kinase 2 (Homo sapiens) (UniProt Q12851); assay: Inhibition of GCK assessed as residual activity at 10 uM
T1 sequence (whole entry): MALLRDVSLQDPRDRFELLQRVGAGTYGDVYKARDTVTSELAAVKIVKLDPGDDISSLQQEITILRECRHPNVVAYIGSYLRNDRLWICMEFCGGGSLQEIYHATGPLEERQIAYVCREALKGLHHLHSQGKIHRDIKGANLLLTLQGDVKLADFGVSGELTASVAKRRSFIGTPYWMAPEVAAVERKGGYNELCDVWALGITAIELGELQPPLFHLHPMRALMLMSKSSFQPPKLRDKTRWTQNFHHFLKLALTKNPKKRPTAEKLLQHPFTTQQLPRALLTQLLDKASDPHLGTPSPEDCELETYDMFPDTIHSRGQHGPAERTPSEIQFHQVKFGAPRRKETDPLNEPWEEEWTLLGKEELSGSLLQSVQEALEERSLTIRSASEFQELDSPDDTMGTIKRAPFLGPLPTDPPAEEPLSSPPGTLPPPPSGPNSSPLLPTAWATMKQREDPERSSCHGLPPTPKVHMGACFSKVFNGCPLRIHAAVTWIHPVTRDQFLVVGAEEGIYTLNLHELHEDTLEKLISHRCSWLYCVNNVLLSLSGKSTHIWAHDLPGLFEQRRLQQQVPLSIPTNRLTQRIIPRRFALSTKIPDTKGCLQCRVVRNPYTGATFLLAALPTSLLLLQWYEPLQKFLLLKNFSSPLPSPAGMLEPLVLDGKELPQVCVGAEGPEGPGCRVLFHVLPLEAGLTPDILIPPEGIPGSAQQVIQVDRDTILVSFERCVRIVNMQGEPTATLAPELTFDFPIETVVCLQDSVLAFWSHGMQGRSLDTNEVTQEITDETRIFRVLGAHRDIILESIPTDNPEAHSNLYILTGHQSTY
In short: (§1)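 Kinase panel screen run as a radioactive activity assay at single compound concentration. Score reported as percent activity remaining relative to DMSO controls (100%).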

[2] = Inhibition of PKA assessed as residual activity at 10 uM
In short: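 Panel screen by radioactive kinase assay at a single inhibitor concentration. Score is the percent activity remaining relative to DMSO controls (100%).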

[3] = biological target: Cyclin-dependent kinase 2/cyclin A (Homo sapiens) (UniProt P24941+P20248+P78396); assay: Inhibition of CDK2/CyclinA assessed as residual activity at 10 uM; assay type: protein-complex assay; in short: as §1
Chain of Cyclin-dependent kinase 2/cyclin A (Homo sapiens) (P20248 whole entry, looked up, other chains not shown): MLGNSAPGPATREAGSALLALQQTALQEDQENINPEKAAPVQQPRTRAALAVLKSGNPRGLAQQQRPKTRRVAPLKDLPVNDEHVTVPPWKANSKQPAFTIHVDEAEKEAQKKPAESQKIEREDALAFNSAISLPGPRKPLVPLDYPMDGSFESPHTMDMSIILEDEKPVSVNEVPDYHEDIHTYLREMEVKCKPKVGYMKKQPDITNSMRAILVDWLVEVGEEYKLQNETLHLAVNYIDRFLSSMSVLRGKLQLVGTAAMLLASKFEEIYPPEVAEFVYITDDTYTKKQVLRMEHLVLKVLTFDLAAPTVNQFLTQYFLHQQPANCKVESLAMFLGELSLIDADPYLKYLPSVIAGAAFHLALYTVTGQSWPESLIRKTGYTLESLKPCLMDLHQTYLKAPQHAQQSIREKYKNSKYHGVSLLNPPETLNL
Chain of Cyclin-dependent kinase 2/cyclin A (Homo sapiens) (P78396 whole entry, looked up, other chains not shown): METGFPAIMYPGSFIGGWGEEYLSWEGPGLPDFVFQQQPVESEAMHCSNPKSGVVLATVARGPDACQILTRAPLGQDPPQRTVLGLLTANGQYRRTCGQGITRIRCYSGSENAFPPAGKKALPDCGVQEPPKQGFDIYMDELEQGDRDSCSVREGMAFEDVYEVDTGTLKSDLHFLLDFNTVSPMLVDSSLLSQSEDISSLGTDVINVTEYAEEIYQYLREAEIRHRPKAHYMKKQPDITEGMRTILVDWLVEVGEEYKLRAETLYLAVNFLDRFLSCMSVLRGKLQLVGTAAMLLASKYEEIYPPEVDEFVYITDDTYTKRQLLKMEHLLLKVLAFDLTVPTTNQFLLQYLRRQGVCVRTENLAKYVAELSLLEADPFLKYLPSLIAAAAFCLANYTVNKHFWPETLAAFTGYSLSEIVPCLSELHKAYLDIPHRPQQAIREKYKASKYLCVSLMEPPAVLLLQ

[4] = biological target: Fibroblast growth factor receptor 1 (Homo sapiens) (UniProt P11362); assay: Inhibition of FGFR1 assessed as residual activity at 10 uM; in short: as §1
Chain of Fibroblast growth factor receptor 1 (Homo sapiens) (P11362 22-822 limits assumed): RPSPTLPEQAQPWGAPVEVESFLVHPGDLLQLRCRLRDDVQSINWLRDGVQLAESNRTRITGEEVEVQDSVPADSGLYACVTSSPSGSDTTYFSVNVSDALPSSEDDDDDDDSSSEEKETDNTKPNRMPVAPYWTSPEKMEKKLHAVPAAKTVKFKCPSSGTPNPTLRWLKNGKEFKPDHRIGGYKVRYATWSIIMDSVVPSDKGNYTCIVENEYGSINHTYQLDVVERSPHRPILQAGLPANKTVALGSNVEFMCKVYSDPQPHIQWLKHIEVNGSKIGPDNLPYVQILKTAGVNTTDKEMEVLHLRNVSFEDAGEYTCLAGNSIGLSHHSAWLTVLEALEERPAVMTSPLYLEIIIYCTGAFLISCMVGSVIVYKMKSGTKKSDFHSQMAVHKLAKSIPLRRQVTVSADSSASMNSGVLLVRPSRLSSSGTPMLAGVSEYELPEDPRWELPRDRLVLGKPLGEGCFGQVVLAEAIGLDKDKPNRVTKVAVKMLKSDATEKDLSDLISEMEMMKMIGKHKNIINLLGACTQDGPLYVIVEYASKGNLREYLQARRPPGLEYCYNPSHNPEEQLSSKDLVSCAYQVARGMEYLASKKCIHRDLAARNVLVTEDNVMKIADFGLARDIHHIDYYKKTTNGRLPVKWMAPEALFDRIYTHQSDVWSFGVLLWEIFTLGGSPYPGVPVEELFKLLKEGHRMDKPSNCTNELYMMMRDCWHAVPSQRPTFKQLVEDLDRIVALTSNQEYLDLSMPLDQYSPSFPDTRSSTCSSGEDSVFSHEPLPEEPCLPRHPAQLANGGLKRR

[5] = biological target: T2, Serine/threonine-protein kinase STK11 (Homo sapiens) (UniProt Q15831); assay: Inhibition of LKB1 assessed as residual activity at 10 uM; in short: as §1
T2 sequence (whole entry): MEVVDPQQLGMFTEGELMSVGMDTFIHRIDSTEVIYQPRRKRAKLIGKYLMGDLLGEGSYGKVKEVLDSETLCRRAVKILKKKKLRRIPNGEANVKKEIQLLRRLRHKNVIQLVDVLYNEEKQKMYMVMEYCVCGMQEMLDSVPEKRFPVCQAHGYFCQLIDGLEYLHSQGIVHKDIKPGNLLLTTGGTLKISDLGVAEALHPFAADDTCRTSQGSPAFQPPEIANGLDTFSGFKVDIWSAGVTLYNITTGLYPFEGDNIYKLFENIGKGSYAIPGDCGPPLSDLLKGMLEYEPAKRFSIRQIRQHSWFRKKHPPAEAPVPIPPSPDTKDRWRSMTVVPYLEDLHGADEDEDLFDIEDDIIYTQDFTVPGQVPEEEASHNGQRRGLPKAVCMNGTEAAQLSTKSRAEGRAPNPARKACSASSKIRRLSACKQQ

[6] = biological target: T3, MAP/microtubule affinity-regulating kinase 4 (Homo sapiens) (UniProt Q96L34); assay: Inhibition of MARK4 assessed as residual activity at 10 uM; in short: as §1
T3 sequence (whole entry): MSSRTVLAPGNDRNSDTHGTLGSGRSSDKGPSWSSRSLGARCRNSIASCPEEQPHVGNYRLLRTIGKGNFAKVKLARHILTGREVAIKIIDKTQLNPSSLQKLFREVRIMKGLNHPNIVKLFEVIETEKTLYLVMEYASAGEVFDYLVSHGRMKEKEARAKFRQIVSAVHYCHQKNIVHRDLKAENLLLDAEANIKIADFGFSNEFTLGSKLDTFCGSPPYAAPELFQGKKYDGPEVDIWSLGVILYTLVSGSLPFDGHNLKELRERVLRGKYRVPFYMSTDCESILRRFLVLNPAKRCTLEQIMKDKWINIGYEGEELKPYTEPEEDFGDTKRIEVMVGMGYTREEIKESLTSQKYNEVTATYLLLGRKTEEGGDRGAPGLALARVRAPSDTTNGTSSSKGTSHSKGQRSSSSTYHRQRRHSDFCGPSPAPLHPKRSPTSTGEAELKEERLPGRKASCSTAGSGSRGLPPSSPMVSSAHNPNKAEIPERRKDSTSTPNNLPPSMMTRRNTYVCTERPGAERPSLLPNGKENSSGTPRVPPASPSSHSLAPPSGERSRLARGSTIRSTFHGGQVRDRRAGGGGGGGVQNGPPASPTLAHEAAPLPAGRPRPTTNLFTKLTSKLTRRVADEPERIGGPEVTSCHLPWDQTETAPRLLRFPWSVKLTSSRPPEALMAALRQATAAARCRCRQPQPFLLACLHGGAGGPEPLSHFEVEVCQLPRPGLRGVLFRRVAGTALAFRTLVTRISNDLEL

Row | Structure (SMILES) | Activity [1] | Activity [2] | Activity [3] | Activity [4] | Activity [5] | Activity [6]
1 | CN1CCN(CCC(=O)Nc2ccc3c(C#N)cnc(Nc4cccc(Br)c4)c3c2)CC1 | 84% | 100% | 100% | 100% | 100% | 100%
2 | CN(C)CCCC(=O)Nc1ccc2c(C#N)cnc(Nc3cccc(Br)c3)c2c1 | 80% | 100% | 100% | 99% | 100% | 100%
3 | CN(C)C/C=C/C(=O)Nc1ccc2c(C#N)cnc(Nc3cccc(Br)c3)c2c1 | 84% | 100% | 97% | 51% | 99% | 82%
